{
  "source": "ChEMBL document CHEMBL3808334",
  "about": "“Synthesis and in vitro evaluation of novel triazine analogues as anticancer agents and their interaction studies with bovine serum albumin” (Eur J Med Chem, 2016)",
  "format_in_all_cases": "functional",
  "key": {"[1]": {"test": "Growth inhibition of human HOP92 cells assessed as cell growth at 10^-6 M incubated for 48 hrs by sulforhodamine B assay", "conditions": "HOP-92, 48 h, read-out: Activity"}, "[2]": {"test": "Growth inhibition of human SF295 cells assessed as cell growth at 10^-4 M incubated for 48 hrs by sulforhodamine B assay", "conditions": "SF-295, 48 h, read-out: Activity"}, "T47D": {"tested_on": "T47D", "test": "Growth inhibition of human T47D cells incubated for 48 hrs by sulforhodamine B assay", "method_in_brief": "(§1)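 Cells were plated at 5,000–40,000 per well according to doubling time and preincubated 24 h at 37 °C in 5% CO2; time-zero plates were then TCA-fixed. Five concentrations (10-fold or ½-log dilutions, DMSO stock) were incubated 48 h. Cells were TCA-fixed, stained with 0.4% SRB and read at 515 nm. GI50 was taken where [(Ti−Tz)/(C−Tz)]×100 = 50.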"}, "A498": {"tested_on": "A498", "test": "Growth inhibition of human A498 cells assessed as cell growth at 10^-5 M incubated for 48 hrs by sulforhodamine B assay", "conditions": "A498, 48 h, read-out: Activity", "method_in_brief": "(§2)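 Five-dose assay: five concentrations from 10-fold or ½-log serial dilutions. Cells are plated at 5,000–40,000 per well according to doubling time, grown 24 h, then exposed 48 h at 37 °C, 5% CO₂. Fixed with cold 50% TCA (final addition) for 60 min at 4 °C and stained with 0.4% SRB in 1% acetic acid. Bound dye is solubilized in 10 mM Tris base and read at 515 nm. GI₅₀ is where [(Ti−Tz)/(C−Tz)]×100 = 50, with a time-zero plate as Tz.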"}, "[3]": {"test": "Growth inhibition of human BT549 cells assessed as cell growth at 10 uM incubated for 48 hrs by sulforhodamine B assay", "conditions": "BT-549, 48 h, read-out: Activity", "method_in_brief": "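One-dose screen at 10 µM final. Cells are plated at 5,000–40,000 per well according to doubling time and preincubated 24 h at 37 °C, 5% CO₂. Compound (DMSO stock diluted in medium with 50 µg/ml gentamicin) is then added for 48 h. Growth percent is read by sulforhodamine B staining, absorbance at 515 nm.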"}, "[4]": {"test": "Growth inhibition of human SW620 cells assessed as cell growth at 10 uM incubated for 48 hrs by sulforhodamine B assay", "conditions": "SW-620, 48 h, read-out: Activity"}, "[5]": {"test": "Growth inhibition of human HCT116 cells assessed as cell growth at 10^-5 M incubated for 48 hrs by sulforhodamine B assay", "conditions": "HCT-116, 48 h, read-out: Activity", "method_in_brief": "(§3)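 Cells seeded at 5,000–40,000/well according to doubling time and preincubated 24 h at 37 °C, 5% CO2. Time-zero plates were TCA-fixed. DMSO concentrate was diluted in medium with 50 µg/ml gentamicin to give five concentrations (10-fold or ½ log steps), then exposed 48 h. Cells were TCA-fixed, stained with 0.4% SRB and read at 515 nm. Percent growth was taken against time-zero and control; GI50, TGI and LC50 derived.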"}, "[6]": {"test": "Growth inhibition of human MOLT4 cells assessed as cell growth at 10^-8 M incubated for 48 hrs by sulforhodamine B assay", "conditions": "MOLT-4, 48 h, read-out: Activity"}, "[7]": {"test": "Growth inhibition of human BT549 cells assessed as cell growth at 10^-7 M incubated for 48 hrs by sulforhodamine B assay", "conditions": "BT-549, 48 h, read-out: Activity", "method_in_brief": "as §2"}, "[8]": {"test": "Growth inhibition of human COLO205 cells incubated for 48 hrs by sulforhodamine B assay", "conditions": "COLO 205, 48 h", "method_in_brief": "as §3"}, "[9]": {"test": "Growth inhibition of human renal cancer cells incubated for 48 hrs by sulforhodamine B assay", "conditions": "Cancer cell lines"}, "CCRF-CEM": {"tested_on": "CCRF-CEM", "test": "Growth inhibition of human CCRF-CEM cells incubated for 48 hrs by sulforhodamine B assay", "method_in_brief": "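Leukemia line in the five-dose format: five concentrations from 10-fold or ½-log serial dilutions. Plated at 5,000–40,000 cells per well, preincubated 24 h, then compound added for 48 h at 37 °C, 5% CO₂. Sulforhodamine B absorbance read at 515 nm. Growth is computed against time-zero (Tz) and control (C) readings; GI₅₀ is where [(Ti−Tz)/(C−Tz)]×100 = 50.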"}, "[10]": {"test": "Growth inhibition of human HOP62 cells assessed as cell growth at 10^-5 M incubated for 48 hrs by sulforhodamine B assay", "conditions": "HOP-62, 48 h, read-out: Activity"}, "[11]": {"test": "Growth inhibition of human SW620 cells assessed as cell growth at 10^-8 M incubated for 48 hrs by sulforhodamine B assay", "conditions": "SW-620, 48 h, read-out: Activity"}, "SN12C": {"tested_on": "SN12C", "test": "Growth inhibition of human SN12C cells incubated for 48 hrs by sulforhodamine B assay", "method_in_brief": "as §1"}, "NCI-H226": {"tested_on": "NCI-H226", "test": "Growth inhibition of human NCI-H226 cells assessed as cell growth at 10^-6 M incubated for 48 hrs by sulforhodamine B assay", "conditions": "NCI-H226, 48 h, read-out: Activity"}, "NCI-H23": {"tested_on": "NCI-H23", "test": "Growth inhibition of human NCI-H23 cells incubated for 48 hrs by sulforhodamine B assay", "conditions": "NCI-H23, 48 h", "method_in_brief": "as §1"}, "[12]": {"test": "Growth inhibition of human OVCAR4 cells assessed as cell growth at 10^-7 M incubated for 48 hrs by sulforhodamine B assay", "conditions": "OVCAR-4, 48 h, read-out: Activity"}, "786-0": {"tested_on": "786-0", "test": "Growth inhibition of human 786-0 cells incubated for 48 hrs by sulforhodamine B assay", "conditions": "786-0, 48 h", "method_in_brief": "as §2"}, "KM12 [13]": {"tested_on": "KM12", "test": "Growth inhibition of human KM12 cells assessed as cell growth at 10^-4 M incubated for 48 hrs by sulforhodamine B assay", "conditions": "KM12, 48 h, read-out: Activity"}, "[14]": {"test": "Growth inhibition of human RXF393 cells assessed as cell growth at 10 uM incubated for 48 hrs by sulforhodamine B assay", "conditions": "RXF 393, 48 h, read-out: Activity"}, "[15]": {"test": "Growth inhibition of human Caki1 cells assessed as cell growth at 10^-4 M incubated for 48 hrs by sulforhodamine B assay", "conditions": "CAKI-1, 48 h, read-out: Activity", "method_in_brief": "as §3"}, "KM12 [16]": {"tested_on": "KM12", "test": "Growth inhibition of human KM12 cells assessed as cell growth at 10^-5 M incubated for 48 hrs by sulforhodamine B assay", "conditions": "KM12, 48 h, read-out: Activity"}},
  "data": [
    {"smiles": "Clc1ccc(-c2nc(Nc3ccc(-c4nc5ccccc5[nH]4)cc3)nc(N3CCOCC3)n2)cc1", "values": [
      {"measurement": "growth at 1 µM", "setting": "[1]", "value": 68, "unit": "%"},
      {"measurement": "growth at 100 µM", "setting": "[2]", "value": -10, "unit": "%"},
      {"measurement": "GI50", "setting": "T47D; read-out: GI50", "value": 376, "unit": "nM"},
      {"measurement": "TGI", "setting": "T47D; read-out: TGI", "value": 1720, "unit": "nM"},
      {"measurement": "GI50", "setting": "T47D; read-out: pGI50 (converted)", "value": 380, "unit": "nM"},
      {"measurement": "TGI", "setting": "T47D; read-out: pTGI (converted)", "value": 1740, "unit": "nM"},
      {"measurement": "growth at 10 µM", "setting": "A498", "value": -83, "unit": "%"},
      {"measurement": "growth at 10 µM", "setting": "[3]", "value": -73.6, "unit": "%"},
      {"measurement": "growth at 10 µM", "setting": "[4]", "value": -74.2, "unit": "%"},
      {"measurement": "growth at 10 µM", "setting": "[5]", "value": -76, "unit": "%"},
      {"measurement": "growth at 0.01 µM", "setting": "[6]", "value": 98, "unit": "%"},
      {"measurement": "growth at 0.1 µM", "setting": "[7]", "value": 93, "unit": "%"},
      {"measurement": "GI50", "setting": "[8]; read-out: GI50", "value": 305, "unit": "nM"},
      {"measurement": "TGI", "setting": "[8]; read-out: TGI", "value": 1070, "unit": "nM"},
      {"measurement": "GI50", "setting": "[8]; read-out: pGI50 (converted)", "value": 302, "unit": "nM"},
      {"measurement": "TGI", "setting": "[8]; read-out: pTGI (converted)", "value": 1070, "unit": "nM"},
      {"measurement": "GI50", "setting": "[9]", "value": 1110, "unit": "nM"},
      {"measurement": "TGI", "setting": "[9]", "value": 2250, "unit": "nM"},
      {"measurement": "CC50", "setting": "[9]; read-out: LC50 (the source's name)", "value": 5600, "unit": "nM"},
      {"measurement": "GI50", "setting": "CCRF-CEM; read-out: GI50", "value": 259, "unit": "nM"},
      {"measurement": "TGI", "setting": "CCRF-CEM; read-out: TGI", "value": 687, "unit": "nM"},
      {"measurement": "GI50", "setting": "CCRF-CEM; read-out: pGI50 (converted)", "value": 257, "unit": "nM"},
      {"measurement": "TGI", "setting": "CCRF-CEM; read-out: pTGI (converted)", "value": 692, "unit": "nM"},
      {"measurement": "growth at 10 µM", "setting": "[10]", "value": -77, "unit": "%"},
      {"measurement": "growth at 0.01 µM", "setting": "[11]", "value": 94, "unit": "%"},
      {"measurement": "GI50", "setting": "SN12C; read-out: GI50", "value": 851, "unit": "nM"},
      {"measurement": "TGI", "setting": "SN12C; read-out: TGI", "value": 2390, "unit": "nM"},
      {"measurement": "GI50", "setting": "SN12C; read-out: pGI50 (converted)", "value": 851, "unit": "nM"},
      {"measurement": "TGI", "setting": "SN12C; read-out: pTGI (converted)", "value": 2400, "unit": "nM"},
      {"measurement": "growth at 1 µM", "setting": "NCI-H226", "value": 100, "unit": "%"},
      {"measurement": "GI50", "setting": "NCI-H23; read-out: GI50", "value": 1700, "unit": "nM"},
      {"measurement": "TGI", "setting": "NCI-H23; read-out: TGI", "value": 3660, "unit": "nM"},
      {"measurement": "GI50", "setting": "NCI-H23; read-out: pGI50 (converted)", "value": 1700, "unit": "nM"},
      {"measurement": "TGI", "setting": "NCI-H23; read-out: pTGI (converted)", "value": 3630, "unit": "nM"},
      {"measurement": "growth at 0.1 µM", "setting": "[12]", "value": 98, "unit": "%"},
      {"measurement": "GI50", "setting": "786-0; read-out: GI50", "value": 177, "unit": "nM"},
      {"measurement": "TGI", "setting": "786-0; read-out: TGI", "value": 348, "unit": "nM"},
      {"measurement": "GI50", "setting": "786-0; read-out: pGI50 (converted)", "value": 178, "unit": "nM"},
      {"measurement": "TGI", "setting": "786-0; read-out: pTGI (converted)", "value": 347, "unit": "nM"},
      {"measurement": "growth at 100 µM", "setting": "KM12 [13]", "value": -67, "unit": "%"},
      {"measurement": "growth at 10 µM", "setting": "[14]", "value": -91.1, "unit": "%"},
      {"measurement": "growth at 100 µM", "setting": "[15]", "value": -68, "unit": "%"},
      {"measurement": "growth at 10 µM", "setting": "KM12 [16]", "value": -81, "unit": "%"}
    ]}
  ]
}
